From PMC9050788 (European Journal of Drug Metabolism and Pharmacokinetics, 2022)
“Also recorded” adds a separate entry of the source.

How the values were obtained:
[1] = cited from earlier work
Single vs multiple-dose = type: in vivo, human; settings: for Mean (SD) plasma concentration: abrocitinib 200 mg once daily; for Contribution to the total active moiety (unbound, adjusted for relative potencies): at steady state with 200 mg QD dosing
[2] = tested on: organic anion transporter 3 (OAT3); settings: in vitro transporter profiling; ref data on file; cited from earlier work
[3] = population analyses; ref data on file; cited from earlier work
[4] = tested on: cytochrome P450 (CYP) 2C19; settings: CYP2C19; data on file; cited from earlier work
[5] = Phase I DDI study of abrocitinib with rifampin; type: in vivo, human
[6] = Phase I DDI study of abrocitinib with probenecid; type: in vivo, human
CYP2B6 = settings: data on file; cited from earlier work
CYP3A4 = settings: data on file; cited from earlier work
[7] = Phase I DDI study of abrocitinib with fluvoxamine; type: in vivo, human
CYP2C9 = settings: data on file; cited from earlier work
[8] = Phase I DDI study of abrocitinib with fluconazole; type: in vivo, human
[9] = Safety across the three phase I DDI studies; type: in vivo, human; settings: all three studies, healthy volunteers
Procedure, shortened: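 Safety population comprised all subjects receiving at least one dose of study medication. Adverse events were summarised descriptively.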

[10] = after a single oral dose of abrocitinib; ref data on file; cited from earlier work
[11] = plasma protein binding; ref data on file; cited from earlier work
[12] = Abrocitinib 100 mg single dose (n = 12), rifampin study
[13] = Abrocitinib 200 mg single dose + Rifampin 600 mg QD (n = 12)
[14] = with rifampin vs abrocitinib alone, active moiety unbound
[15] = Abrocitinib 100 mg single dose (n = 12), probenecid study
[16] = Abrocitinib 200 mg single dose + Probenecid 1000 mg BID (n = 12)
[17] = with probenecid vs abrocitinib alone, active moiety unbound
[18] = Abrocitinib 100 mg single dose (n = 12), fluvoxamine study
[19] = Abrocitinib 100 mg single dose + fluvoxamine 50 mg QD (n = 12)
[20] = with fluvoxamine vs abrocitinib alone, active moiety unbound
[21] = Abrocitinib 100 mg single dose (n = 12), fluconazole study
[22] = Abrocitinib 100 mg single dose + fluconazole 200 mg QD (n = 12)
[23] = with fluconazole vs abrocitinib alone, active moiety unbound
[24] = Probenecid 1000 mg BID (n = 12)

CCCS(=O)(=O)N[C@H]1C[C@@H](N(C)c2ncnc3[nH]ccc23)C1 [Abrocitinib, N-{cis-3-[Methyl(7H-pyrrolo[2,3-d]pyrimidin-4-yl)amino]cyclobutyl}propane-1-sulfo namide]
Parent drug excreted unchanged in the urine [1]: 1.0–4.4% | Mean (SD) plasma concentration (Single vs multiple-dose; before dosing on Day 2): 9.16 (7.96) ng/mL | Mean (SD) plasma concentration (Single vs multiple-dose; before dosing on Day 3): 15.01 (21.38) ng/mL | Mean (SD) plasma concentration (Single vs multiple-dose; before dosing on Day 4): 14.95 (15.88) ng/mL | concentration at 24 h (Single vs multiple-dose; human, plasma, oral, 200 mg): 11.3 ng/mL | Time to steady-state plasma concentrations (Single vs multiple-dose; once-daily administration, achieved by Day 3 of dosing): ≤ 48 h | Substrate of OAT3 [2]: not a substrate | Sex-related differences in pharmacokinetics [3]: no sex-related differences | Contribution to abrocitinib metabolism [4]: 53% | Subjects with TEAEs [5, 12]: 2 (16.7) n (%) | Subjects with TRAEs [5, 12]: 2 (16.7) n (%) | Subjects with TEAEs [5, 13]: 4 (33.3) n (%) | Subjects with TRAEs [5, 13]: 4 (33.3) n (%) | Decrease in AUCinf [5, 14]: 87.6% | Decrease in Cmax [5, 14]: 79.1% | Subjects with TEAEs [6, 15]: 6 (50.0) n (%) | Subjects with TRAEs [6, 15]: 2 (16.7) n (%) | Subjects with TEAEs [6, 16]: 5 (41.7) n (%) | Subjects with TRAEs [6, 16]: 4 (33.3) n (%) | Increase in Cmax [6, 17]: 1.2 fold | Contribution to abrocitinib metabolism (CYP2B6): 6% | Contribution to abrocitinib metabolism (CYP3A4): 11% | Subjects with TEAEs [7, 18]: 3 (25.0) n (%) | Subjects with TRAEs [7, 18]: 3 (25.0) n (%) | Subjects with TEAEs [7, 19]: 6 (50.0) n (%) | Subjects with TRAEs [7, 19]: 3 (25.0) n (%) | Increase in AUCinf [7, 20]: 2.8 fold | Increase in Cmax [7, 20]: 1.8 fold | Contribution to abrocitinib metabolism (CYP2C9): 30% | Subjects with TEAEs [8, 21]: 2 (16.7) n (%) | Subjects with TRAEs [8, 21]: 2 (16.7) n (%) | Subjects with TEAEs [8, 22]: 7 (58.3) n (%) | Subjects with TRAEs [8, 22]: 6 (50.0) n (%) | Increase in AUCinf [8, 23]: 4.8 fold | Increase in Cmax [8, 23]: 1.9 fold | Serious or severe adverse events [9]: No serious or severe adverse events | Share of circulating species [10]: 26%

CN(c1ncnc2[nH]ccc12)[C@H]1C[C@@H](NS(=O)(=O)CCCO)C1 [M1]
Contribution to the total active moiety (unbound, adjusted for relative potencies) (Single vs multiple-dose): ~ 10% | Substrate of OAT3 [2]: substrates; also recorded: in part a substrate | Increase in Cmax [6, 17]: 1.4 fold | Fraction unbound in plasma (fu) [11]: 0.63 | Share of circulating species [10]: 11%

CC(O)CS(=O)(=O)N[C@H]1C[C@@H](N(C)c2ncnc3[nH]ccc23)C1 (stereo partly shown) [M2]
Contribution to the total active moiety (unbound, adjusted for relative potencies) (Single vs multiple-dose): ~ 30% | Substrate of OAT3 [2]: substrates; also recorded: in part a substrate | Increase in AUCinf [6, 17]: 2.2 fold | Increase in Cmax [6, 17]: 1.3 fold | Fraction unbound in plasma (fu) [11]: 0.71 | Share of circulating species [10]: 12%

CCCN(CCC)S(=O)(=O)c1ccc(C(=O)O)cc1 [Probenecid, reference compound]
Subjects with TEAEs [6, 24]: 2 (16.7) n (%) | Subjects with TRAEs [6, 24]: 2 (16.7) n (%)

CO[C@H]1/C=C/O[C@@]2(C)Oc3c(C)c(O)c4c(O)c(c(/C=N/N5CCN(C)CC5)c(O)c4c3C2=O)NC(=O)/C(C)=C\C=C\[C@H](C)[C@H](O)[C@@H](C)[C@@H](O)[C@@H](C)[C@H](OC(C)=O)[C@@H]1C [Rifampin, reference compound]
Subjects with TEAEs ([5]; Rifampin 600 mg QD (n = 12)): 10 (83.3) n (%) | Subjects with TRAEs ([5]; Rifampin 600 mg QD (n = 12)): 10 (83.3) n (%)
